# Screens (PubChem BioAssay)
# In the library only some 2.6% were active in any assay of this set; here they are far more common.
# procasp7 counter: counter-screen: procaspase-7 (human) activation; P55210; recombinant procaspase-7, Ac-DEVD-pNA absorbance 405 nm; D23A/D198A/D206A triple mutant, cannot self-cleave; scale: DMSO 0, 5 µM enzyme 100; activation, % at 8.5 µM; 0.093% of 330,000 active;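 active = percent activation above the screen-wide mean plus 3 SD, cut at about 25% in these data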
# Target sequence (P55210 whole entry D23A/D198A/D206A): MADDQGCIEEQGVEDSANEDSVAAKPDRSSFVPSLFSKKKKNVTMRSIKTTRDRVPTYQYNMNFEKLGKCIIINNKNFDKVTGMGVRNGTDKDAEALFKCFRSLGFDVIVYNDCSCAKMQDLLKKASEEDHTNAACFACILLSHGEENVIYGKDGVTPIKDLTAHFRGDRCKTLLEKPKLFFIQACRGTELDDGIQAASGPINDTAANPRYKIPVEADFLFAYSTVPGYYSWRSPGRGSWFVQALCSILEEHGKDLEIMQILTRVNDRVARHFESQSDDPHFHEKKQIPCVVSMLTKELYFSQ
#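 Material: Procaspase-7 triple mutant (PC-7 D3A) | Quantity: 2 µM procaspase-7 mutant as dispensed | Reagent: DEVD-pNA substrate | Times: 1 h preincubation, 2 h reaction | Technique: 405 nm absorbance of p-nitroaniline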
# PolyA inh: inhibitors of polyadenylation in S. cerevisiae. S. cerevisiae SKY197-pL101 polyadenylation reporter, beta-gal luminescence; efflux-impaired pdr1/pdr3 knockout yeast; score 100 = 6 SD above DMSO. activity score, % at 12 µM. 0.02% of 300,000 active;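 active = lowest replicate activity score at least 50, where 100 means six control SD above control mean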;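 also: yeast exposed to compound for 9 h at 30 °C; higher score means more reporter readthrough which indicates perturbed polyadenylation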
# proCasp3 act: activators of human procaspase-3; recombinant procaspase-3 D3A, Ac-DEVD-pNA absorbance 405 nm; activation, % at 8.5 µM; 0.11% of 330,000 active; AID 463141; P42574;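 active = activation above the mean of all tested compounds plus 3 SD, cut at about 21% in these data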;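 also: 0% = DMSO alone and 100% = DMSO wells spiked with extra 5 µM PC-3 D3A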
# Target sequence (P42574 whole entry D9A/D28A/D175A): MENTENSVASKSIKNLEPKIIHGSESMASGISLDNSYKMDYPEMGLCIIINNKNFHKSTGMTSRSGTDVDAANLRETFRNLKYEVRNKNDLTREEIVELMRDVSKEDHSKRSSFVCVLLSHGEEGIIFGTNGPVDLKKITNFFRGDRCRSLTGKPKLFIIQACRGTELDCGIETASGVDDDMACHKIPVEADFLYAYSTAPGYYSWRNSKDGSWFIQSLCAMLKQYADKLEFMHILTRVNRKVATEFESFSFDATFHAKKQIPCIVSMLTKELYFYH
#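 Assay system – Procaspase-3 D3A mutant, all three cleavage aspartates alanine · Controls – DMSO-only low control, 5 µM PC-3 D3A high control · Schedule – 1 h compound preincubation, 2 h substrate hydrolysis at 25 °C · Signal – 405 nm absorbance of p-nitroaniline, reads at 0 and 120 min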
# AHR activator: activators of human aryl hydrocarbon receptor; AID 2796; P35869; AHR-responsive luciferase reporter cells, luminescence; activation, % at 5 µM; 2.5% of 320,000 active; in the data active = activation above about 47%;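 also: 0% = vehicle wells and 100% = reference agonist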
# AHR act confirm: confirmation of human aryl hydrocarbon receptor activators | shares compounds with AHR activator | human cells, AHR-responsive luciferase reporter, luminescence | activation, % at 9 µM | 87% of 2,300 active; in the data active = activation above about 49%;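 also: HepG2 hepatoma cells carrying a DRE-driven firefly luciferase reporter; 0% = vehicle wells and 100% = reference agonist wells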
# PXR act counter: activates human PXR in AHR activator counter-screen. 88% of 2,300 active. cell-based PXR reporter, luciferase luminescence. activation, % at 11.6 µM. shares compounds with AHR activator; in the data active = activation above about 11%;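 also: human hepatoma DPX-2 cells expressing full-length human PXR; 0% = DMSO and 100% = reference agonist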
# * hit, by the source's call; ? = inconclusive; / = not tested or not shown; + = active, no number.
SMILES,procasp7 counter,PolyA inh,proCasp3 act,AHR activator,AHR act confirm,PXR act counter
CCOc1ccccc1C(=O)Nc1nnc(CC)s1,-1.3,28.4,-5.8,96.3*,69.8*,22.2*
O=C(NC(=S)Nc1ccccc1N1CCOCC1)c1ccccc1F,1.7,11.5,2.7,95.3*,73.0*,31.3*
Nc1c(Cl)cc(-c2csc(N3CCCC3c3nc4cc(Cl)c(N5CCCCC5)cc4n3CCCO)n2)cc1Cl (stereo not given),-0.1,27.5,3.7,85.9*,85.7*,196.8*
Cc1cc(=O)[nH]c(SCC(=O)c2ccccc2)c1C#N,-13.6,-12.9,8.2,29.6,/,/
O=C(NNC1=NCCCCC1)c1cccc([N+](=O)[O-])c1,-6.0,-2.7,-6.4,2.5,/,/
COc1cc(NC(=O)C/C(C)=N/NC(=O)c2ccccn2)c(OC)cc1Cl,-7.7,-18.4,7.9,113.5*,70.2*,13.6*
O=C(N/N=C/c1ccc(-n2ccnc2)cc1)c1cccs1,8.6,-7.0,2.3,96.9*,64.7*,22.8*
Nc1nc2ccccc2cc1-c1cccs1,0.5,-8.6,0.2,6.5,/,/
N#C/C(=C\c1c(Cl)cccc1Cl)c1nc2ccccc2o1,1.7,-45.4,-7.0,2.1,/,/
CCCOc1ccccc1N/C(=N/c1nc(C)cc(C)n1)NC(=O)COc1ccc(OC)cc1,5.5,3.8,4.0,12.2,/,/
C/C(CC(=O)Nc1cc(Cl)ccc1Cl)=N\NC(=O)c1ccco1,2.1,-4.8,1.1,91.3*,11.8,15.9*
Cc1ccc(C(=O)N2CC(C)OC(C)C2)cc1S(=O)(=O)N1CCCCC1 (stereo not given),9.5,/,1.2,-1.1,/,/
CCOC(=O)/C(C#N)=C\c1cn(C)c2ccccc12,-5.0,-22.3,-2.8,-0.3,/,/
COc1ccccc1NC(=O)c1ccc(C(=O)Nc2ccccc2OC)nc1,5.0,-16.5,4.8,83.9*,102.9*,/
C=CCNC(=O)CSc1nnc(-c2ccc(S(=O)(=O)N3CCCC3)cc2)n1C,-9.3,1.1,-5.8,3.8,/,/
O=C(Nc1cccc(Cl)c1Cl)c1ccccc1OCC(=O)N1CCOCC1,6.2,1.5,6.4,82.3*,89.4*,49.3*
Cc1ccsc1C1NC(=O)c2c(sc3c2CCN(C)C3)N1 (stereo not given),-6.8,9.8,-6.2,91.7*,53.6*,16.8*
Cc1cc(C)n2cc(-c3ccc(Cl)cc3)c(C(=O)O)c2n1,-6.9,-0.5,5.3,95.7*,105.8*,/
COc1ccccc1-c1noc(-c2ccco2)n1,14.2,-12.0,10.8,90.2*,119.6*,17.3*
O=C(/C=C/c1ccc(Cl)cc1Cl)NC(=S)Nc1ccc(CN2CCOCC2)cc1,-11.2,-10.0,-2.8,104.6*,21.6,82.6*
COc1ccc(NC(=O)c2cccc3c(Br)cccc23)cc1,3.1,5.0,-2.5,93.1*,120.9*,/
N/C(=N\c1nc2ccccc2o1)NC(=O)c1ccccc1F,-2.0,-27.4,4.2,103.7*,167.1*,14.6*
COc1ccc(N=Cc2c(O)[nH]c3ccccc23)cc1,-15.6,-23.9,-1.9,128.9*,66.5*,17.5*
CCN(CC)c1ccc(/C=N/NC(=O)c2ccccn2)cc1,-14.2,10.5,-15.2,25.7,/,/
c1ccc(CSC2=NNC(c3ccccn3)S2)cc1 (stereo not given),-15.5,-8.2,-19.1,-3.3,/,/
SMILES,procasp7 counter,PolyA inh,proCasp3 act,AHR activator,AHR act confirm,PXR act counter
O=C(Nc1ccc(Cl)c(-c2nc3ccccc3[nH]2)c1)c1ccc2c(c1)OCO2,-3.7,-7.2,6.1,86.3*,93.0*,19.2*
CCN1C(=O)c2ccc(C(=O)Nc3ccc4c(c3)OCO4)cc2C1=O,6.1,5.8,1.5,42.2,/,/
OCCNc1nc(-c2ccccc2)nc2c1oc1ccccc12,-3.1,-9.4,-1.3,103.8*,95.8*,26.1*
COc1ccc(OC)c2sc(NC(=O)CCSc3ccccc3)nc12,5.7,-12.5,2.4,58.9*,/,/
CCCOc1ccc(-c2nc[nH]c2[N+](=O)[O-])cc1,7.3,-16.8,-0.9,3.0,/,/
COc1ccc(C(=O)NC(=S)Nc2cc(C)ccn2)cc1[N+](=O)[O-],-7.4,0.6,-3.6,82.2*,109.2*,12.5*
O=C(c1ccc([N+](=O)[O-])cc1[N+](=O)[O-])N1CCc2ccccc21,1.5,-14.1,0.3,22.5,/,/
O=C(NC1CC2CCCC(C1)N2Cc1ccccc1)c1ccc([N+](=O)[O-])cc1 (stereo not given),/,-7.6,/,/,/,/
Cc1c([N+](=O)[O-])cc(C(=O)Oc2cccc(C(=S)N3CCOCC3)c2)cc1[N+](=O)[O-],8.4,-23.4,-2.5,1.6,/,/
COc1ccccc1OCC(=O)Nc1c2c(nn1-c1ccccc1)CS(=O)(=O)C2,-5.8,-8.3,1.1,12.3,/,/
O=C(CN1CCCCCC1)Nc1ccc(Br)cc1,1.3,7.6,1.7,84.2*,112.4*,60.5*
COc1cc(OC)cc(C(=O)NNc2nc3cc4c(cc3s2)OCO4)c1,-22.0,6.7,-16.5,21.0,/,/
Cc1cnc(NC(=O)c2ccc(-c3nc4ccccc4s3)o2)s1,-11.2,-26.4,-11.1,88.8*,113.6*,14.2*
CC(NC(=O)OC(C)(C)C)C(=O)NC(CCC(=O)OCc1ccccc1)C(N)=O (stereo not given),-0.8,4.3,2.3,0.5,/,/
CC1CN(c2nc(-c3ccc(Br)cc3)nnc2-c2ccccc2)CC(C)N1 (stereo not given),13.5,-6.4,-4.0,87.5*,47.1*,20.5*
CC(/C=C/c1cccc([N+](=O)[O-])c1)=N/NC(=O)c1cccnc1,9.6,-12.3,0.7,85.2*,77.1*,/
O=S1(=O)N=C(c2ccccc2)c2ccccc21,-1.9,?,4.0,-0.7,/,/
Clc1ccc(-c2cn3cc(Cl)ccc3n2)cc1,4.1,-23.5,8.5,87.5*,123.9*,19.2*
CCCNc1nc2ccccc2c(=O)[nH]1,3.0,13.3,-9.6,2.6,/,/
C=CCc1ccccc1OCCOc1ccc([N+](=O)[O-])cc1/C=N/NC(N)=O,-6.3,12.9,7.0,111.1*,89.5*,34.8*
C=C1c2cc3c(cc2NC(=S)N1Cc1ccccc1)OCO3,1.6,-12.1,11.4,86.5*,64.5*,144.9*
COc1cccc(/C=C2\CCCCC2=O)c1,-2.2,-8.3,-2.3,0.0,/,/
CCN(CC)S(=O)(=O)c1cccc(C(=O)Nc2ccc3c(c2)OCO3)c1,7.3,-7.3,0.7,165.2*,102.8*,134.0*
O=c1oc(-c2ccccc2)nc2sc3c(c12)CCC3,5.6,-24.3,0.3,6.4,/,/
